ChEMBL document CHEMBL1212766, “Dose escalation study of the safety, tolerability, and pharmacokinetics of nemonoxacin (TG-873870), a novel potent broad-spectrum nonfluorinated quinolone, in healthy volunteers” (Antimicrob Agents Chemother, 2010)
Converted amounts (≈) assume the structure as drawn.

Experiments:
Homo sapiens [1] = assay: Toxicity in healthy human assessed as occurrence of headache at 250 […], po; type: organism-based; parameters: route oral; conditions: in vivo
Streptococcus pneumoniae [2] = assay: Ratio of fAUC to MIC90 for Streptococcus pneumoniae; type: functional
In short: (§1)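 Fasted healthy adults got a single oral 500 mg dose with 240 ml water. Plasma was sampled predose to 96 h and assayed by LC-MS/MS (5–5,000 ng/ml). Cmax was read from individual profiles, and AUC0-∞ came from linear trapezoid plus extrapolation. Free fraction was measured by ultrafiltration (30,000 MWCO) of 0.5 and 6 h plasma. Free exposure was divided by the isolate MIC90.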

[3] = Tmax in healthy human at 25 mg, po administered as single dose; conditions: in vivo
[4] = Cmax in healthy human at 500 mg, po administered as single dose; conditions: in vivo
Homo sapiens [5] = assay: Toxicity in healthy human assessed as occurrence of pruritus at 125 […], po; type: organism-based; parameters: route oral; conditions: in vivo
Homo sapiens [6] = assay: Toxicity in healthy human assessed as occurrence of contact dermatitis at 125 […], po; type: organism-based; parameters: route oral; conditions: in vivo
In short: (§2)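 Randomized, double-blind, placebo-controlled single ascending oral doses in healthy volunteers (cohorts of 6 active, 2 placebo; 25–1,500 mg). After a 10-h fast, dose given with 240 ml water; fasting continued 4 h. Subjects were confined to 96 h postdose. AEs were recorded throughout dosing and at follow-up, reported as number and percentage of subjects with events per treatment.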

[7] = Cmax in healthy human at 1500 mg, po administered as single dose; conditions: in vivo
[8] = Renal clearance in healthy human at 500 mg, po administered as single dose; conditions: in vivo, read-out: CL_renal (converted)
Homo sapiens [9] = assay: Clearance in healthy human at 1500 mg, po administered as single dose; conditions: in vivo
Homo sapiens [10] = assay: Toxicity in healthy human assessed as occurrence of contact dermatitis at 50 […], po; type: organism-based; parameters: route oral; conditions: in vivo; in short: as §2
[11] = Clearance in healthy human assessed as recovery of unchanged drug in urine at 250 […], po administered as single dose; type: ADME, organism-based; parameters: route oral; conditions: read-out: Recovered in urine
In short: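 Healthy volunteers, six on drug per cohort, fasted 10 h and given one oral dose with 240 ml water, then fasted 4 h more. Urine was pooled over intervals from 0-2 to 72-96 h and stored at about −70°C. Drug was measured by solid-phase extraction and LC-MS/MS (LLOQ 200 ng/ml), giving the percent of dose recovered unchanged. Values are means (SD).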

Homo sapiens [12] = assay: Terminal volume of distribution in healthy human at 25 mg, po administered as single dose; conditions: in vivo
Streptococcus pneumoniae [13] = assay: Ratio of fCmax to MIC90 for penicillin-resistant Streptococcus pneumoniae; type: functional; in short: as §1
Streptococcus pneumoniae [14] = assay: Ratio of fAUC to MIC90 for penicillin-intermediate Streptococcus pneumoniae; type: functional; in short: as §1
Homo sapiens [15] = assay: Toxicity in healthy human assessed as occurrence of oral hypoesthesia at 25 […], po; type: organism-based; parameters: route oral; conditions: in vivo
Homo sapiens [16] = assay: Toxicity in healthy human assessed as occurrence of abdominal pain at 1500 […], po; type: organism-based, Abdomen; parameters: route oral; conditions: in vivo
In short: (§3)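 Double-blind, placebo-controlled single ascending oral dose; two placebo and six active subjects per cohort. Adverse events were recorded throughout the dosing period and at follow-up, with confinement to 96 h after dosing. Results are reported as number and percentage of subjects with the event (n/N × 100).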

Homo sapiens [17] = assay: Toxicity in healthy human assessed as occurrence of pustular rashes at 1000 […], po; type: organism-based; parameters: route oral; conditions: in vivo
Homo sapiens [18] = assay: Terminal volume of distribution in healthy human at 1000 mg, po administered as single dose; conditions: in vivo
Homo sapiens [19] = assay: Toxicity in healthy human assessed as occurrence of pruritus at 25 […], po; type: organism-based; parameters: route oral; conditions: in vivo
Homo sapiens [20] = assay: Toxicity in healthy human assessed as occurrence of erythema at 1000 […], po; type: organism-based; parameters: route oral; conditions: in vivo
Homo sapiens [21] = assay: Toxicity in healthy human assessed as occurrence of contact dermatitis at 1000 […], po; type: organism-based; parameters: route oral; conditions: in vivo; in short: as §3
Homo sapiens [22] = assay: Clearance in healthy human at 250 mg, po administered as single dose; conditions: in vivo
Homo sapiens [23] = assay: Terminal volume of distribution in healthy human at 125 mg, po administered as single dose; conditions: in vivo
Streptococcus pneumoniae [24] = assay: Antimicrobial activity against penicillin-sensitive Streptococcus pneumoniae; type: functional
Homo sapiens [25] = assay: Toxicity in healthy human assessed as occurrence of erythema at 1500 […], po; type: organism-based; parameters: route oral; conditions: in vivo
Homo sapiens [26] = assay: Toxicity in healthy human assessed as occurrence of contact dermatitis at 1500 […], po; type: organism-based; parameters: route oral; conditions: in vivo; in short: as §2
Homo sapiens [27] = assay: Toxicity in healthy human assessed as occurrence of headache at 125 […], po; type: organism-based; parameters: route oral; conditions: in vivo
[28] = Tmax in healthy human at 500 mg, po administered as single dose; conditions: in vivo
Homo sapiens [29] = assay: Clearance in healthy human at 25 […], po administered as single dose; type: ADME, organism-based; parameters: route oral; conditions: in vivo
In short: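 Randomized, double-blind, placebo-controlled single ascending oral dose in fasted healthy subjects (six on drug per cohort, with 240 ml water). Plasma sampled predose through 96 h and assayed by validated LC-MS/MS over 5–5,000 ng/ml. Oral clearance (CL_o) came from noncompartmental analysis, with AUC_0-∞ from linear trapezoids plus C_last/λz. Values are means (SD).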

[30] = Tmax in healthy human at 250 mg, po administered as single dose; conditions: in vivo
Homo sapiens [31] = assay: AUC (0 to infinity) in healthy human at 250 […], po administered as single dose; type: ADME, organism-based, Plasma; parameters: time infinity, route oral; conditions: in vivo
[32] = Cmax in healthy human at 1000 mg, po administered as single dose; conditions: in vivo
[33] = Renal clearance in healthy human at 50 […], po administered as single dose; type: ADME, organism-based, Kidney; parameters: route oral; conditions: in vivo, read-out: CL_renal (converted)
In short: (§4)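 Renal clearance (CL_r) came from noncompartmental analysis of plasma drawn through 96 h and urine collected over fixed intervals to 96 h. Subjects were fasted healthy volunteers, six per dose cohort, given one oral dose with 240 ml water. Plasma and urine were assayed by LC-MS/MS after solid-phase extraction, with urine LLOQ 200 ng/ml. Values are means (SD).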

Homo sapiens [34] = assay: Toxicity in healthy human assessed as occurrence of nausea at 50 […], po; type: organism-based; parameters: route oral; conditions: in vivo
Homo sapiens [35] = assay: Toxicity in healthy human assessed as occurrence of contact dermatitis at 500 […], po; type: organism-based; parameters: route oral; conditions: in vivo
Homo sapiens [36] = assay: Toxicity in healthy human assessed as occurrence of abdominal pain at 1000 […], po; type: organism-based, Abdomen; parameters: route oral; conditions: in vivo; in short: as §3
Homo sapiens [37] = assay: Toxicity in healthy human assessed as occurrence of abdominal pain at 50 […], po; type: organism-based, Abdomen; parameters: route oral; conditions: in vivo; in short: as §3
Streptococcus pneumoniae [38] = assay: Antimicrobial activity against Streptococcus pneumoniae; type: functional
[39] = Renal clearance in healthy human at 1000 […], po administered as single dose; type: ADME, organism-based, Kidney; parameters: route oral; conditions: in vivo, read-out: CL_renal (converted); in short: as §4

Compound: COc1c(N2C[C@@H](C)C[C@H](N)C2)ccc2c(=O)c(C(=O)O)cn(C3CC3)c12 [NEMONOXACIN]
- Activity (Homo sapiens [1]): 0%
- Ratio (Streptococcus pneumoniae [2]): 1812
- Tmax [3]: 55.2 min
- Cmax [4]: 3410 ng/mL
- Activity (Homo sapiens [5]): 0%
- Activity (Homo sapiens [6]): 33%
- Cmax [7]: 12100 ng/mL
- CL renal [8]: 1.13 mL/min/kg
- CL (Homo sapiens [9]): 3 mL/min/kg
- Activity (Homo sapiens [10]): 0%
- dose excreted [11]: 44.9%
- Vbeta (Homo sapiens [12]): 4.21 L/kg
- Ratio (Streptococcus pneumoniae [13]): 95
- Ratio (Streptococcus pneumoniae [14]): 1812
- Activity (Homo sapiens [15]): 0%
- Activity (Homo sapiens [16]): 17%
- Activity (Homo sapiens [17]): 0%
- Vbeta (Homo sapiens [18]): 5.28 L/kg
- Activity (Homo sapiens [19]): 0%
- Activity (Homo sapiens [20]): 17%
- Activity (Homo sapiens [21]): 0%
- CL (Homo sapiens [22]): 4 mL/min/kg
- Vbeta (Homo sapiens [23]): 3.38 L/kg
- MIC90 (Streptococcus pneumoniae [24]): 0.015 µg/mL (≈ 0.0404 µM)
- Activity (Homo sapiens [25]): 50%
- Activity (Homo sapiens [26]): 0%
- Activity (Homo sapiens [27]): 0%
- Tmax [28]: 120 min
- CL (Homo sapiens [29]): 5 mL/min/kg
- Tmax [30]: 55.2 min
- AUC (Homo sapiens [31]): 15450 ng·h/mL
- Cmax [32]: 7220 ng/mL
- CL renal [33]: 2 mL/min/kg
- Activity (Homo sapiens [34]): 0%
- Activity (Homo sapiens [35]): 0%
- Activity (Homo sapiens [36]): 0%
- Activity (Homo sapiens [37]): 0%
- MIC90 (Streptococcus pneumoniae [38]): 0.015 µg/mL (≈ 0.0404 µM)
- CL renal [39]: 1.4 mL/min/kg
